Test results reported in ChEMBL document CHEMBL3414422, “Synthesis of new steroidal inhibitors of P-glycoprotein-mediated multidrug resistance and biological evaluation on K562/R7 erythroleukemia cells” (J Med Chem, 2015).

How the values were obtained:
[1] = tested on: K562/R7; assay: Inhibition of p-gp (unknown origin) in doxorubicin-resistant human K562/R7 cells assessed as increase in daunorubicin accumulation measured as fluorescence ratio at 10 uM incubated for 1 hr with 10 uM daunorubicin by flow cytometry relative to control; type: cell-based
Method in brief: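 Resistant K562/R7 cells ([…]) incubated 1 h at 37 °C in RPMI 1640 with daunorubicin 10 µM, with or without steroid at 10 µM; intracellular fluorescence read by flow cytometry. Accumulation index = daunorubicin fluorescence ratio with/without modulator. Cyclosporin A as positive control. Duplicates, at least three separate experiments.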

[2] = Intrinsic cytotoxicity against human K562 cells assessed as cell survival […] by MTT assay; type: cell-based; details: read-out: Survival

Row | SMILES | Ratio [1] | viability [2]
1 | CC(=O)[C@H]1CC[C@H]2[C@H]3[C@H]([C@H](OC(=O)c4ccccc4)C[C@]12C)[C@@]1(C)CCC(=O)C[C@H]1C[C@H]3O[C@H]1CCCCO1 | 2.6 | 70.5%
2 | COCCCC(C)[C@H]1CC[C@H]2[C@@H]3[C@H](OC(=O)c4ccccc4)C[C@@H]4CC(=O)CC[C@]4(C)[C@H]3C[C@H](O[C@H]3CCCCO3)[C@]12C (some centres undefined) | 2.2 | 75.8%
